According to ChEMBL document CHEMBL1131249, “Antimalarial cyclic peroxy ketals” (J Med Chem, 1998):

Test system: Plasmodium falciparum
Test: In vitro antimalarial activity against Plasmodium falciparum.
Type: functional, organism-based
Procedure, shortened: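 Method follows earlier published work. Each compound tested in quadruplicate. IC50 derived from fitted concentration–response curves. Artemisinin run as a concurrent control, with n = 20 for the control.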

SMILES	IC50 [nM]
COC1(c2ccc(S(C)(=O)=O)cc2)C=CC2(CCCCCC2)OO1 (configuration not stated)	31
COc1ccc(C2(OC)C=CC3(CCC3)OO2)cc1 (configuration not stated)	160
COC1(c2ccc(S(C)(=O)=O)cc2)C=CC2(CCCCC2)OO1 (configuration not stated)	56
COC1(c2ccc(OC(F)(F)F)cc2)C=CC2(CCCCCC2)OO1 (configuration not stated)	61
COC1(c2ccccc2)C=CC2(CCCCCC2)OO1 (configuration not stated)	220
COC1(c2ccc(F)cc2)C=CC2(CCCCCC2)OO1 (configuration not stated)	85
CCc1ccc(C2(OC)C=CC3(CCCCCC3)OO2)cc1 (configuration not stated)	180
COC1(c2ccccc2)C=CC2(CCCC2)OO1 (configuration not stated)	190
COC1(c2ccc([N+](=O)[O-])cc2)C=CC2(CCCCC2)OO1 (configuration not stated)	46
COc1ccc(C2(OC)C=CC3(CCCCCC3)OO2)cc1 (configuration not stated)	210
COC1(c2ccc(SC)cc2)C=CC2(CCCCC2)OO1 (configuration not stated)	160
COC1(c2ccccc2)C=CC2(CCCCC2)OO1 (configuration not stated)	280
CC(C)OC1(c2ccc(Cl)cc2)C=CC2(CCCCCC2)OO1 (configuration not stated)	1100
COC1(c2ccc(Cl)cc2)C=CC2(CCCCC2)OO1 (configuration not stated)	100
CC1(C)C=CC(O)(c2ccccc2)OO1 (configuration not stated)	> 2500
COC1(c2ccc(Cl)cc2)C=CC2(CCCCCC2)OO1 (configuration not stated)	58
COC1(c2ccc(SC)cc2)C=CC2(CCCCCC2)OO1 (configuration not stated)	78
COC1(c2ccc(F)cc2)C=CC2(CCCCC2)OO1 (configuration not stated)	200
COc1ccc(C2(OC)C=CC3(CCCCC3)OO2)cc1 (configuration not stated)	180
COc1cc(C2(OC)C=CC3(CCCCCC3)OO2)cc(OC)c1OC (configuration not stated)	120
COC1(c2ccccc2)C=CC(C)(C)OO1 (configuration not stated)	1100
C[C@@H]1CC[C@H]2[C@@H](C)C(=O)O[C@@H]3O[C@@]4(C)CC[C@@H]1[C@]32OO4 [ARTEMISININ]	8.4
